The values that follow come from publication PMC7409366 (Bioorganic chemistry, 2020).

Structures are written as SMILES. Like-named read-outs stand apart in the source and are kept apart here.

For experiment [1], the system named is human neutrophils. The experiment in a line: Human neutrophil chemotaxis. It is filed as cell-based. The conditions noted are these: read-out: Chemotaxis EC50. The procedure, abridged:
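Neutrophils from healthy-donor blood purified by dextran sedimentation, Histopaque 1077 gradient and hypotonic red-cell lysis, then washed twice into Ca/Mg-free HBSS; preparations >95% pure by light microscopy and >98% viable by trypan blue.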

The subject of experiment [2] is CFA-induced rheumatoid arthritis in rats. Nature of the experiment: Incapacitance test in CFA-induced rheumatoid arthritis. The conditions noted are these: for Δ Weight (incapacitance test): day 14 after CFA. It is filed as in vivo, rat.
For experiment [3], the target named is T1, FPR2 (Homo sapiens, UniProt P25090).
T1 sequence (P25090 1-351): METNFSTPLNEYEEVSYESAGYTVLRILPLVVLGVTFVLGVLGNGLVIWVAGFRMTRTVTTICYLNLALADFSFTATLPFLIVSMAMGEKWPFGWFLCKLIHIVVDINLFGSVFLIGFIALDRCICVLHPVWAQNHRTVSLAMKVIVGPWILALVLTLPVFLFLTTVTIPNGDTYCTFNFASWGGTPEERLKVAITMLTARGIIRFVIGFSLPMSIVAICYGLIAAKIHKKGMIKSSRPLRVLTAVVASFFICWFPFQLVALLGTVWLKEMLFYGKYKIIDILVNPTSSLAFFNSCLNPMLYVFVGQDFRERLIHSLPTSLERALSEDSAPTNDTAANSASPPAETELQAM
The experiment in a line: Ca2+ mobilization in FPR2-transfected HL60 cells. It counts as cell-based.

For experiment [4], the system named is human neutrophils. Nature of the experiment: Desensitization of human neutrophil chemotaxis toward WKYMVm. It is filed as cell-based. Particulars: 0.5 h, read-out: Chemotaxis IC50.
In experiment [5] the test system is CFA-induced rheumatoid arthritis in rats. Nature of the experiment: Paw pressure test in CFA-induced rheumatoid arthritis. It is filed as in vivo, rat.
In experiment [6] the target is T2, FPR1 (Homo sapiens, UniProt P21462).
T2 sequence (P21462 1-350): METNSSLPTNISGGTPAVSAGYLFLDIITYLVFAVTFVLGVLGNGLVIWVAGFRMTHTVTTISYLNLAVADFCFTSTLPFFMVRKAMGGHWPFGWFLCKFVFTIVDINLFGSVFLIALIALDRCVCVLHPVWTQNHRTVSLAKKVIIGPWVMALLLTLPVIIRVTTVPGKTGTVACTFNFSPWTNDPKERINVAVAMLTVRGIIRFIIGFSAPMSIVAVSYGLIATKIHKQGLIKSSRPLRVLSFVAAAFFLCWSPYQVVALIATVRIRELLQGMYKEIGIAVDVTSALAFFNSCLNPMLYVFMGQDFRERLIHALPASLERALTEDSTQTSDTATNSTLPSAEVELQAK
Nature of the experiment: Ca2+ mobilization in FPR1-transfected HL60 cells. It is filed as cell-based. (A change in cytosolic calcium serves as a functional read-out for many receptors and channels.)

In experiment [7] the test system is collagen-induced arthritis and antigen-induced arthritis. Particulars: 30 mg/kg i.p., mice, both models; cited from earlier work.
In experiment [8] the target is T1, FPR2. Particulars: read-out: FPR2 EC50; EC10; cited from earlier work.
Experiment [9] deals with T2, FPR1. The conditions noted are these: read-out: FPR1 EC50; EC10; cited from earlier work.
Another experiment deals with FPR3. The conditions noted are these: read-out: FPR3 EC50; EC10; cited from earlier work.

As for `COc1cccc(-c2cc(C#N)c(=O)n(CC(=O)Nc3ccc(Br)cc3)c2C)c1` [Compound 2a, N-(4-Bromophenyl)-2-[3-cyano-5-(3-methoxyphenyl)-6-methyl-2-oxopyridin-1(2H)-yl]acetamide], in the experiment on human neutrophils [1], the concentration for a half-maximal effect (EC50) (usually the concentration needed to bring the measured effect to its halfway point) is 0.02 ± 0.004 µM. Further, the “effect on postural unbalance (incapacitance test)” value in [2] (10 and 30 mg/kg p.o., between 15 and 60 min after administration) was “significantly reduced the postural unbalance”. Moreover, the “preference for FPR2 versus FPR1” value at FPR2 [3] (ratio of EC50 values) came out at 10 fold. Further, the IC50 (commonly the concentration at which inhibition is half-maximal) in the experiment with human neutrophils [4] came to 6.1 ± 1.1 µM. Moreover, in [5] (10 mg/kg p.o., day 14 after CFA), the “effect on pain threshold (paw pressure test)” value was “effective between 30 and 60 min”. In [5] (30 mg/kg p.o., day 14 after CFA, 15 to 45 min, CFA + vehicle 37.5 ± 1 g), the “pain threshold (paw pressure test)” value came to 63.3 ± 2 g.
Turning to `COc1ccc(-c2cc(C#N)c(=O)n(CC(=O)Nc3ccc(Br)cc3)c2C)cc1` [Compound 2b, N-(4-Bromophenyl)-2-[3-cyano-5-(4-methoxyphenyl)-6-methyl-2-oxopyridin-1(2H)-yl]acetamide], the EC50 was found to be 0.48 ± 0.08 µM at FPR2 [3] and 1 ± 0.2 µM on FPR1 [6].
For the molecule `COc1ccc(-c2cc(C#N)c(=O)n(CC(=O)Nc3ccc(Br)cc3)c2C)cc1OC` [Compound 2c, N-(4-Bromophenyl)-2-[3-cyano-5-(3,4-dimethoxyphenyl)-6-methyl-2-oxopyridin-1(2H)-yl]acetamide], the EC50 came out at 0.06 ± 0.015 µM in the experiment with human neutrophils [1], 0.6 ± 0.2 µM at FPR2 [3] and 33.2 ± 4.9 µM on FPR1 [6]. The IC50 in the experiment with human neutrophils [4] worked out at 18.8 ± 3.2 µM.
Turning to `CCOC(=O)c1cc(C#N)c(=O)n(CC(=O)Nc2ccc(Br)cc2)c1C` [Compound 2d, 1-[(4-Bromophenylcarbamoyl)-methyl]-5-cyano-2-methyl-6-oxo-1,6-dihydropyridine-3-carboxylic acid ethyl ester], the EC50 in the experiment with human neutrophils [1] was 0.013 ± 0.001 µM; at FPR1 [6] (read-out: FPR1-HL60 EC50, Ca2+ mobilization, mean of three independent experiments, N.A. = no activity (efficacy < 20% and EC50 < 50 μM as printed)) it was 3 µM. In the experiment on human neutrophils [4], the IC50 amounted to 8.4 ± 1.2 µM.
On to `CCOC(=O)c1cc(C(=O)Nc2cccc(OC)c2)c(=O)n(CC(=O)Nc2ccc(Br)cc2)c1C` [Compound 6a, 1-[(4-Bromophenylcarbamoyl)methyl]-5-(3-methoxyphenylcarbamoyl)-2-methyl-6-oxo-1,6-dihydropyridine-3-carboxylic acid ethyl ester], for which the results for the EC50 on FPR2 [3] and at FPR1 [6] were 28.9 ± 2.7 µM and 0.4 ± 0.1 µM, respectively. Also, on FPR1 [6] (FPR1 versus FPR2 EC50), the “preference for FPR1” value is reported as “about 72 fold”.
In the case of `CCOC(=O)c1cc(C(=O)Nc2ccc(OC)cc2)c(=O)n(CC(=O)Nc2ccc(Br)cc2)c1C` [Compound 6b, 1-[(4-Bromophenylcarbamoyl)methyl]-5-(4-methoxyphenylcarbamoyl)-2-methyl-6-oxo-1,6-dihydropyridine-3-carboxylic acid ethyl ester], the EC50 at FPR2 [3] was determined as 16.4 ± 3.3 µM; on FPR1 [6], 7.9 ± 1.4 µM.
In the same order, the values of `COc1cccc(NC(=O)c2cc(-c3ccncc3)c(C)n(CC(=O)Nc3ccc(Br)cc3)c2=O)c1` [Compound 6c, 1-[(4-Bromophenylcarbamoyl)methyl]-2-methyl-6-oxo-1,6-dihydro-[3,4′]bipyridinyl-5-carboxylic acid (3-methoxyphenyl) amide] are 1.8 ± 0.21 µM and 1.4 ± 0.4 µM.
Turning to `COc1cccc(NC(=O)c2cc(C#N)c(=O)n(CC(=O)Nc3ccc(Br)cc3)c2C)c1` [Compound 9a, 1-[(4-Bromophenylcarbamoyl)methyl]-5-cyano-2-methyl-6-oxo-1,6-dihydro-pyridine-3-carboxylic acid (3-methoxyphenyl) amide], the EC50 at FPR2 [3] was found to be 0.31 ± 0.09 µM; at FPR1 [6], 3.9 ± 1.2 µM.
The matching figures for `COc1ccc(NC(=O)c2cc(C#N)c(=O)n(CC(=O)Nc3ccc(Br)cc3)c2C)cc1` [Compound 9b, 1-[(4-Bromophenylcarbamoyl)methyl]-5-cyano-2-methyl-6-oxo-1,6-dihydro-pyridine-3-carboxylic acid (4-methoxyphenyl) amide]: 0.44 ± 0.12 µM and 0.96 ± 0.39 µM.
In the same order, the values of `CCCn1ccc(=O)n(CC(=O)Nc2ccc(Br)cc2)c1=O` [Compound 11d, N-(4-Bromophenyl)-2-(2,6-dioxo-3-propyl-3,6-dihydropyrimidin-1(2H)-yl)acetamide] are 4.1 ± 1.3 µM and 5.5 ± 1.6 µM.
In the case of `CC(C)c1c(NC(=O)Nc2ccc(Cl)cc2)c(=O)n(-c2ccccc2)n1C` [Cpd43], in experiment [7], the “effect on arthritis disease severity” value was “significantly reduced disease severity”.
Regarding `COc1cccc(Nc2c(C(C)=O)c(C)nn(CC(=O)Nc3ccc(Br)cc3)c2=O)c1` [EC10], the “Δ Weight (incapacitance test)” value in [2] (10 and 30 mg/kg p.o., 15 to 60 min, CFA + vehicle 62.8 ± 3.1 g) came to 40.2 ± 1.1 g. In addition, the results for the concentration giving a half-maximal response (EC50) at FPR2 [8], at FPR1 [9] and in the experiment on FPR3 were 0.17 µM, 0.045 µM and 0.21 µM, respectively. For the same molecule, in [5] (10 and 30 mg/kg p.o., between 15 and 60 min, similar efficacy as EC3), the “effect on pain threshold (paw pressure test)” value is given as “increased the pain threshold”.
With `CC(C)Cc1ccc(C(C)C(=O)O)cc1` (centres unmarked) [Ibuprofen, ibuprofen, reference compound], the “Δ Weight (incapacitance test)” value in [2] (100 mg kg−1 p.o., 15 to 30 min, CFA + vehicle 62.6 ± 2.5 g) is 34.7 ± 6.1 g.
